Data published in ChEMBL document CHEMBL2177069, “Novel peptidomimetic compounds containing redox active chalcogens and quinones as potential anticancer agents” (Eur J Med Chem, 2012).
Calls of active or inactive are those of the source. No cut-off for these calls is given here.

Key:
[1] = system: Saccharomyces cerevisiae; experiment: Growth inhibition of GSH2-deficient Saccharomyces cerevisiae YOL049W mutant at 20 ug/disc after 24 to 48 hrs by agar diffusion assay; assay type: functional; details: read-out: DIZ
In short: (§1)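 S. cerevisiae deletion mutants or wild type grown on YPD, seeded into liquid agar medium at an optical density of 0.1. 6 mm paper discs soaked with methanolic compound solution were placed on the plates and incubated at 30 °C. Growth was checked after 1 and 2 days, and the inhibition zone diameter was recorded in mm.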

[2] = system: PC-3; experiment: Cytotoxicity against human PC3 cells; assay type: functional
[3] = system: CAKI-1; experiment: Cytotoxicity against human Caki1 cells; assay type: functional
[4] = system: SR; experiment: Cytotoxicity against human SR cells; assay type: functional
[5] = system: BT-549; experiment: Cytotoxicity against human BT549 cells; assay type: functional
[6] = system: SF-268; experiment: Cytotoxicity against human SF268 cells; assay type: functional
[7] = system: Hs-578T; experiment: Cytotoxicity against human Hs578T cells; assay type: functional
[8] = system: SW-620; experiment: Cytotoxicity against human SW620 cells; assay type: functional
[9] = system: CCRF-CEM; experiment: Cytotoxicity against human CCRF-CEM cells; assay type: functional
[10] = system: Saccharomyces cerevisiae; experiment: Growth inhibition of POS5-deficient Saccharomyces cerevisiae YPL188W mutant at 20 ug/disc after 24 to 48 hrs by agar diffusion assay; assay type: functional; details: read-out: DIZ; in short: as §1
[11] = system: TK-10; experiment: Cytotoxicity against human TK10 cells; assay type: functional
[12] = system: UACC-62; experiment: Cytotoxicity against human UACC62 cells; assay type: functional
[13] = system: Saccharomyces cerevisiae; experiment: Growth inhibition of COX17-deficient Saccharomyces cerevisiae YLL009C mutant at 20 ug/disc after 24 to 48 hrs by agar diffusion assay; assay type: functional; details: read-out: DIZ; in short: as §1
[14] = system: PtK2; experiment: Induction of oxidative stress in potoroo PtK2 cells assessed as reduction in actin stress fibres after 24 hrs by immunofluorescence microscopic analysis; assay type: functional, cell-based; details: Potorous tridactylus
In short: (§2)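 PtK2 cells were grown on coverslips and treated once semi-confluent, for 24 h. Cells were fixed with 3.7% paraformaldehyde followed by 0.1% Triton X-100, or with cold methanol/acetone 50:50. Primary and secondary antibodies were applied for 45 min each: anti-GRP94 for ER, anti-α-tubulin. Actin was stained with phalloidin and nuclei with DAPI. Imaging was by fluorescence microscopy with a CCD camera.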

[15] = system: MCF7; experiment: Cytotoxicity against human MCF7 cells; assay type: functional
[16] = system: IGROV-1; experiment: Cytotoxicity against human IGROV1 cells; assay type: functional
[17] = system: PtK2; experiment: Induction of oxidative stress in potoroo PtK2 cells assessed as change in cell morphology after 24 hrs by immunofluorescence microscopic analysis; assay type: functional, cell-based; details: Potorous tridactylus; in short: as §2
[18] = system: SNB-19; experiment: Cytotoxicity against human SNB19 cells; assay type: functional
[19] = system: PtK2; experiment: Induction of oxidative stress in potoroo PtK2 cells assessed as hole in the endoplasmic reticulum after 24 hrs by immunofluorescence microscopic analysis; assay type: functional, cell-based; details: Potorous tridactylus; in short: as §2
[20] = system: HUVEC; experiment: Cytotoxicity against human HUVEC cells after 24 hrs by MTT assay; assay type: cell-based
In short: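 MTT assay. Cells were seeded at 50,000 cells/mL in medium with 10% fetal calf serum and grown for two days at 37 °C, 10% CO2. Serial dilutions of compound were then added for 24 h. MTT was added (final 0.5 mg/mL) for 2 h, and the formazan was pelleted, washed, dissolved in isopropanol with 0.4% HCl and read at 590 nm. IC50 is the concentration giving 50% of untreated-control absorbance, taken from dose-response curves; mean of two parallel experiments.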

[21] = system: RPMI-8226; experiment: Cytotoxicity against human RPMI8226 cells; assay type: functional
[22] = system: HL-60; experiment: Cytotoxicity against human HL60 cells; assay type: functional
[23] = system: NCI-H23; experiment: Cytotoxicity against human NCI-H23 cells; assay type: functional
[24] = system: K562; experiment: Cytotoxicity against human K562 cells; assay type: functional
[25] = system: Saccharomyces cerevisiae; experiment: Growth inhibition of RCK1-deficient Saccharomyces cerevisiae YGL158W mutant at 20 ug/disc after 24 to 48 hrs by agar diffusion assay; assay type: functional; details: read-out: DIZ; in short: as §1
[26] = system: KM12; experiment: Cytotoxicity against human KM12 cells; assay type: functional
[27] = system: OVCAR-8; experiment: Cytotoxicity against human OVCAR8 cells; assay type: functional
[28] = system: SK-MEL-5; experiment: Cytotoxicity against human SK-MEL-5 cells; assay type: functional
[29] = system: UACC-257; experiment: Cytotoxicity against human UACC257 cells; assay type: functional
[30] = system: NCI-H460; experiment: Cytotoxicity against human NCI-H460 cells; assay type: functional
[31] = system: HOP-62; experiment: Cytotoxicity against human HOP62 cells; assay type: functional
[32] = system: EKVX; experiment: Cytotoxicity against human EKVX cells; assay type: functional
[33] = system: OVCAR-3; experiment: Cytotoxicity against human OVCAR3 cells; assay type: functional
[34] = system: PtK2; experiment: Induction of oxidative stress in potoroo PtK2 cells assessed as change in microtubular network after 24 hrs by immunofluorescence microscopic analysis; assay type: functional, cell-based; details: Potorous tridactylus; in short: as §2
[35] = system: A549; experiment: Cytotoxicity against human A549 cells; assay type: functional
[36] = system: Saccharomyces cerevisiae; experiment: Growth inhibition of wild type Saccharomyces cerevisiae BY4741 at 20 ug/disc after 24 to 48 hrs by agar diffusion assay; assay type: functional; details: read-out: DIZ; in short: as §1
[37] = system: NCI-H322M; experiment: Cytotoxicity against human NCI-H322M cells; assay type: functional
[38] = system: Saccharomyces cerevisiae; experiment: Growth inhibition of SOD2-deficient Saccharomyces cerevisiae YHR008C mutant at 20 ug/disc 24 to 48 hrs by agar diffusion assay; assay type: functional; details: read-out: DIZ; in short: as §1
[39] = system: SF-295; experiment: Cytotoxicity against human SF295 cells; assay type: functional

**Q.** What does the source list for `CC1=C([Se]CC(OC(=O)[C@@H](CO)NC(=O)OC(C)(C)C)C(=O)NC(C)(C)C)C(=O)c2ccccc2C1=O` (stereo partly specified)?
**A.** zone of inhibition at 20 µg/disc [1]: 18 mm; GI50 [2]: 1.35 µM; LC50 [2]: 6.03 µM; TGI ([2]; read-out: pTGI (converted)): 2.82 µM; GI50 [3]: 1.74 µM; LC50 [3]: 6.61 µM; TGI ([3]; read-out: pTGI (converted)): 3.39 µM; GI50 [4]: 0.741 µM; LC50 [4]: > 100 µM; GI50 [5]: 1.58 µM; LC50 [5]: 5.37 µM; TGI ([5]; read-out: pTGI (converted)): 2.95 µM; GI50 [6]: 1.91 µM; LC50 [6]: 5.89 µM; TGI ([6]; read-out: pTGI (converted)): 3.31 µM; GI50 [7]: 2.82 µM; LC50 [7]: > 100 µM; GI50 [8]: 1.78 µM; LC50 [8]: 6.31 µM; TGI ([8]; read-out: pTGI (converted)): 3.31 µM; GI50 [9]: 0.525 µM; LC50 [9]: > 100 µM; TGI ([9]; read-out: pTGI): > 100 µM; zone of inhibition at 20 µg/disc [10]: 11 mm; GI50 [11]: 2 µM; LC50 [11]: 6.03 µM; TGI ([11]; read-out: pTGI (converted)): 3.47 µM; GI50 [12]: 1.66 µM; LC50 [12]: 5.62 µM; TGI ([12]; read-out: pTGI (converted)): 3.02 µM; zone of inhibition at 20 µg/disc [13]: 13 mm; Activity [14]: Active; GI50 [15]: 1.74 µM; LC50 [15]: 8.91 µM; TGI ([15]; read-out: pTGI (converted)): 3.98 µM; GI50 [16]: 1.66 µM; LC50 (concentration killing 50% of cells) [16]: 6.46 µM; TGI ([16]; read-out: pTGI (converted)): 3.24 µM; Activity [17]: Active; GI50 [18]: 0.661 µM; LC50 [18]: 4.9 µM; TGI ([18]; read-out: pTGI (converted)): 2 µM; Activity [19]: Active; IC50 [20]: 3 µM; GI50 [21]: 2.75 µM; LC50 [21]: > 100 µM; TGI ([21]; read-out: pTGI (converted)): 8.91 µM; GI50 [22]: 0.871 µM; LC50 [22]: > 100 µM; TGI ([22]; read-out: pTGI (converted)): 3.8 µM; GI50 [23]: 1.48 µM; LC50 [23]: 6.92 µM; TGI ([23]; read-out: pTGI (converted)): 3.24 µM; GI50 [24]: 1.35 µM; LC50 [24]: > 100 µM; zone of inhibition at 20 µg/disc [25]: 18 mm; GI50 [26]: 1.51 µM; LC50 [26]: 5.5 µM; TGI ([26]; read-out: pTGI (converted)): 2.88 µM; GI50 [27]: 1.86 µM; TGI ([27]; read-out: pTGI (converted)): 3.55 µM; GI50 [28]: 1.58 µM; LC50 [28]: 5.5 µM; TGI ([28]; read-out: pTGI (converted)): 2.95 µM; GI50 [29]: 1.74 µM; LC50 [29]: 6.03 µM; TGI ([29]; read-out: pTGI (converted)): 3.24 µM; GI50 [30]: 0.457 µM; LC50 [30]: 7.41 µM; TGI ([30]; read-out: pTGI (converted)): 1.78 µM; GI50 [31]: 0.525 µM; LC50 [31]: 4.37 µM; TGI ([31]; read-out: pTGI (converted)): 1.86 µM; GI50 [32]: 1.78 µM; LC50 [32]: 7.76 µM; TGI ([32]; read-out: pTGI (converted)): 3.72 µM; GI50 [33]: 1.78 µM; LC50 [33]: 5.62 µM; TGI ([33]; read-out: pTGI (converted)): 3.16 µM; Activity [34]: inactive; GI50 [35]: 1.82 µM; LC50 [35]: 89.1 µM; TGI ([35]; read-out: pTGI (converted)): 9.33 µM; zone of inhibition at 20 µg/disc [36]: 0 mm; GI50 [37]: 0.447 µM; LC50 [37]: 32.4 µM; TGI ([37]; read-out: pTGI (converted)): 3.72 µM; zone of inhibition at 20 µg/disc [38]: 19 mm; GI50 [39]: 0.316 µM; LC50 [39]: 22.4 µM; TGI ([39]; read-out: pTGI (converted)): 1.05 µM
